How the values were obtained:
α4(2)β2(2)α5 [1] = target: T1, α4(2)β2(2)α5 (Homo sapiens, UniProt P17787+P30532+P43681); assay type: cell-based
Method in brief: (§1)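 Xenopus oocytes defolliculated with collagenase, clamped at −60 mV and perfused with Ringer's containing 1 μM atropine. Rising test compound concentrations were co-applied with control ACh (100 μM for α4(2)β2(2)α5, 30 μM for α4β2α6β2β3), alternating with ACh alone; fresh cells were used if ACh controls fell below 75%. Peak currents were normalised to the preceding ACh control.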

α4β2α6β2β3 [2] = target: T2, α4β2α6β2β3 (Homo sapiens, UniProt P17787+P43681+Q05901+Q15825); assay type: cell-based
Method in brief: as §1

α2(2)β2(2)α5 = α2(2)β2(2)α5 (Homo sapiens, UniProt P17787+P30532+Q15822); assay: two-electrode voltage clamp, Xenopus oocytes, agonist-evoked response; assay type: cell-based
α4(2)β2(2)α5 [3] = target: T1, α4(2)β2(2)α5; assay: cell-based
α4β2α6β2β3 [4] = target: T2, α4β2α6β2β3; assay: cell-based

T1 sequence (P43681 27-627): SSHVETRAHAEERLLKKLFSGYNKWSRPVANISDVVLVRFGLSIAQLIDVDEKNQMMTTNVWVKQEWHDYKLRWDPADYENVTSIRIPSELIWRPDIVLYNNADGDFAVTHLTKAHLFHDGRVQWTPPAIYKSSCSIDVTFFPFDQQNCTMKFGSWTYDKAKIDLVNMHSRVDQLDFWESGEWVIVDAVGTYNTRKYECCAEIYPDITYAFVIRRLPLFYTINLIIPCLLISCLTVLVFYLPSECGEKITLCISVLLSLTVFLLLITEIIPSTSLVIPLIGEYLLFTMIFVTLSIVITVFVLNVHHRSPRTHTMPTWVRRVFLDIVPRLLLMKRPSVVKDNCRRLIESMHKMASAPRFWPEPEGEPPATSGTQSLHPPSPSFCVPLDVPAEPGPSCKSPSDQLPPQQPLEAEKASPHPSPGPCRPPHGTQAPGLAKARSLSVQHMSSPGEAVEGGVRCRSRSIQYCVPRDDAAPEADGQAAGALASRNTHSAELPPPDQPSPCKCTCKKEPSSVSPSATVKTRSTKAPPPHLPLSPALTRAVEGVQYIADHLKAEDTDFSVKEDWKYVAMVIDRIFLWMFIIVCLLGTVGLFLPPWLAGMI
T1 sequence (P17787 26-502): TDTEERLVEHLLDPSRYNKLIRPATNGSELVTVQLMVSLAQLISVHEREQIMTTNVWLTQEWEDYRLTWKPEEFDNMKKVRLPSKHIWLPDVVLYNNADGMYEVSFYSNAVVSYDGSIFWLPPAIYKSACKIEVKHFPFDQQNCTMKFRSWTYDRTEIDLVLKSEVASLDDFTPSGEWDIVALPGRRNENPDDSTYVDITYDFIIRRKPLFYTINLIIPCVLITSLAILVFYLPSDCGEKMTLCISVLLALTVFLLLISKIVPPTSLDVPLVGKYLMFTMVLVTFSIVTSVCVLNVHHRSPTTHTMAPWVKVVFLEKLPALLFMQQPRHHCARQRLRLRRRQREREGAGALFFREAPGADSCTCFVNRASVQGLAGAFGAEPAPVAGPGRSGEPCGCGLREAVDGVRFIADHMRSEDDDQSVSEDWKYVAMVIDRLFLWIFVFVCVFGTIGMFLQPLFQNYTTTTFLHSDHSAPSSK
T1 sequence (P30532 23-468): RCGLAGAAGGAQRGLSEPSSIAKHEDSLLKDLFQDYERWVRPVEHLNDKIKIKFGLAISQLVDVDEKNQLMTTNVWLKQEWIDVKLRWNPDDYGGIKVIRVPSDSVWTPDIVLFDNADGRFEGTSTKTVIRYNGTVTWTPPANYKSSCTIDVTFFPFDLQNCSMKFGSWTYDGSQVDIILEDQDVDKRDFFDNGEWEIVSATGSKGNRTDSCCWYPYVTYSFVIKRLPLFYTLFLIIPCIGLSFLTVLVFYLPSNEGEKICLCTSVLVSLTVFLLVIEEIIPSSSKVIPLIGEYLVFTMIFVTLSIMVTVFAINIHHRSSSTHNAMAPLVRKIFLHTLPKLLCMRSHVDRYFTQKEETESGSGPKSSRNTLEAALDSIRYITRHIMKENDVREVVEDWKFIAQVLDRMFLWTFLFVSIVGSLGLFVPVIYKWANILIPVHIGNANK
T2 sequence (P43681 27-627): as the sequence (P43681 27-627) above
T2 sequence (P17787 26-502): as the sequence (P17787 26-502) above
T2 sequence (Q15825 26-494): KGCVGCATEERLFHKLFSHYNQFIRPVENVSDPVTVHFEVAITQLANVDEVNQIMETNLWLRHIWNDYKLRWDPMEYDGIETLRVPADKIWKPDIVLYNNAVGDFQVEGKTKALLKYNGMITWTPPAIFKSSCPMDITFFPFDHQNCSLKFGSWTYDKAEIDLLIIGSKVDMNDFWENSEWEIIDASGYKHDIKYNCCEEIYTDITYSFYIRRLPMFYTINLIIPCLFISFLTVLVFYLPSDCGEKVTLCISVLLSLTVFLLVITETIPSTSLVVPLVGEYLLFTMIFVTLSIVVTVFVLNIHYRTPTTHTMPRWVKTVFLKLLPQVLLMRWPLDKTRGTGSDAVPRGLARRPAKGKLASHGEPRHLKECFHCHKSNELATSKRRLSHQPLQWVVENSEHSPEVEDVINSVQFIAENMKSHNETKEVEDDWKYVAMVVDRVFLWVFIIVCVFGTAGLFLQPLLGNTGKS
T2 sequence (Q05901 22-458): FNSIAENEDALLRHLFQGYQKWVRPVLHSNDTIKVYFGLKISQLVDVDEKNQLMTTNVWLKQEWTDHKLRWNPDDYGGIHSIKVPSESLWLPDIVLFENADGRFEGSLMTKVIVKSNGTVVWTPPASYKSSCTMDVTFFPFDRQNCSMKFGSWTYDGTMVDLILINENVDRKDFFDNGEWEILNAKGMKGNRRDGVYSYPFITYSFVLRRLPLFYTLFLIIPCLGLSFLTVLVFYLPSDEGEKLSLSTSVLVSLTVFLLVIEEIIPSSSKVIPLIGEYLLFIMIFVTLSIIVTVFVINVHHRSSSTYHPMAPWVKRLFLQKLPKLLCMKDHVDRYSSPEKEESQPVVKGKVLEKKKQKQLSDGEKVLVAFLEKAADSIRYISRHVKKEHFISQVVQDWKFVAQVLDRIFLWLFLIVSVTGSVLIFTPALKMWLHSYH
Sequence of α2(2)β2(2)α5 (Q15822 27-529): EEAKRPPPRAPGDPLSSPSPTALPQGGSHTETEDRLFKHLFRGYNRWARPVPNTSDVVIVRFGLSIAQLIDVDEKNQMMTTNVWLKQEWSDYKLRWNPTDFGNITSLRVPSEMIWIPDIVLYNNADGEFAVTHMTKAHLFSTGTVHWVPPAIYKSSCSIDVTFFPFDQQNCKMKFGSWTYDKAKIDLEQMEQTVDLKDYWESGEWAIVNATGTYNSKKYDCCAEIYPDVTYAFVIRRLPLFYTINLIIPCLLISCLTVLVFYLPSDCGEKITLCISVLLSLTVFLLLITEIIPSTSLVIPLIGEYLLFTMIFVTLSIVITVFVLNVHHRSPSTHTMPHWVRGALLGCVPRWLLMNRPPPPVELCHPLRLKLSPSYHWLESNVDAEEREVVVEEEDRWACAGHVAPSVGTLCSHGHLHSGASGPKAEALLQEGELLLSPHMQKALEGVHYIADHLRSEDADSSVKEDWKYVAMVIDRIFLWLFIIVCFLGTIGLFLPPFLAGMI
Sequence of α2(2)β2(2)α5 (P17787 26-502): as the sequence (P17787 26-502) above
Sequence of α2(2)β2(2)α5 (P30532 23-468): as the sequence (P30532 23-468) above

Compound | IC50 (α4(2)β2(2)α5 [1]) [µM] | IC50 (α4β2α6β2β3 [2]) [µM] | EC50 (α2(2)β2(2)α5) [µM] | EC50 (α4(2)β2(2)α5 [3]) [µM] | EC50 (α4β2α6β2β3 [4]) [µM]
CN[C@@]1(C)[C@@H]2CC[C@@H](C2)C1(C)C [S(+)Mecamylamine, N-2,3,3-tetramethylbicyclo[2.2.1]heptan-2-amine] | 12 ± 1 | 14 ± 7 | – | – | –
CCOc1cncc(/C=C/CCNC)c1 [TC-2559] | – | – | 6.2 ± 1 | 1.6 ± 0.3 | 1.7 ± 0.3
CN1CCC[C@H]1c1cccnc1 [nicotine] | – | – | 1.6 ± 0.2 | – | –
CNC1(C)C2CCC(C2)C1(C)C (stereo not drawn) [R(-)Mecamylamine, N-2,3,3-tetramethylbicyclo[2.2.1]heptan-2-amine] | 35 ± 5 | 13 ± 5 | – | – | –

From publication PMC3992716 (European journal of pharmacology, 2013)
